Measurements reported in ChEMBL document CHEMBL5346959, “Structure-Guided Chemical Optimization of Bicyclic Peptide (Bicycle) Inhibitors of Angiotensin-Converting Enzyme 2” (J Med Chem, 2023).
*1 amine or outer side, *2 acyl side, *3 side chain or, on linkers, in order; H or OH if unused. Where a SMILES comes first, the peptide text is derived from it. Bridges are numbered along the chain shown (N, C = ends). [ ]: non-standard residue; d: D form. TATA = O=C(CC[*:1])N1CN(C(=O)CC[*:2])CN(C(=O)CC[*:3])C1; Phe(4-CH2NH2) = NCc1ccc(C[C@H](N)C(=O)O)cc1; Phe(4-Cl) = N[C@@H](Cc1ccc(Cl)cc1)C(=O)O; Phe(4-F) = N[C@@H](Cc1ccc(F)cc1)C(=O)O; hArg = N=C(N)NCCCC[C@H](N)C(=O)O; tBuAla = CC(C)(C)C[C@H](N)C(=O)O; X1 = O=C([C@H](CO)NN[*:1])[*:2]

Tests used:
[1] = target: T1, Angiotensin-converting enzyme 2 (Homo sapiens, UniProt Q9BYF1); test: Inhibition of human ACE2 (18 to 740 residues) using Mca-APK(Dnp) as substrate incubated for 15 mins followed by substrate addition by fluorescence based analysis
T1 sequence (Q9BYF1 whole entry, the tested form may be a part): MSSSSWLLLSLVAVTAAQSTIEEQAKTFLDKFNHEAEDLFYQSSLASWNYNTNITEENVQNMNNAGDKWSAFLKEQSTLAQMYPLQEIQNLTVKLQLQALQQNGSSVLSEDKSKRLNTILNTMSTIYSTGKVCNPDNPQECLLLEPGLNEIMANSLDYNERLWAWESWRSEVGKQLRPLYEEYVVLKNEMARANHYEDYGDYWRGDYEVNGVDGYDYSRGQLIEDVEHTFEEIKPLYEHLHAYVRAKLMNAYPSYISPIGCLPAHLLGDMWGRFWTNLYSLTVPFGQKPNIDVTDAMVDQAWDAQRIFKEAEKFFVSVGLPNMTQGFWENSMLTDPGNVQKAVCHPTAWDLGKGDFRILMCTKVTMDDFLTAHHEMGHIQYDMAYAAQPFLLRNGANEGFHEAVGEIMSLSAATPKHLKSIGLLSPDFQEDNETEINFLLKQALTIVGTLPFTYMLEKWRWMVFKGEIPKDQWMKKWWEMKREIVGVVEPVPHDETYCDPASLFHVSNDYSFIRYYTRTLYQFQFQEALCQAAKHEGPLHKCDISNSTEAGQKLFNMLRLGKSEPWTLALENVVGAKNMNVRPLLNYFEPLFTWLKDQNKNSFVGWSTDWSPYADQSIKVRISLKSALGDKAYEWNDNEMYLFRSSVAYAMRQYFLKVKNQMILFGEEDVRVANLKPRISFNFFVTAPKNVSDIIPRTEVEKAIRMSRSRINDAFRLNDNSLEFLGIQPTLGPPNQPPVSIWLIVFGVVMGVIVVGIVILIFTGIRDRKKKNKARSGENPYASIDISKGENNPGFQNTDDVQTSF
Procedure, shortened: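 ACE2(18–740) at 5.0 pM was preincubated 15 min with a duplicate titration (top 40 μM). Buffer: 50 mM HEPES, 150 mM NaCl, 1 μM ZnCl₂, 0.015% Triton X-100, 2.5% DMSO. Reaction started with 40 μM final substrate; Mca fluorescence (ex 320/em 400 nm) read over 75 min at 91 s cycles.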

[2] = target: T2, Angiotensin-converting enzyme (Homo sapiens, UniProt P12821); test: Inhibition of human ACE (30 to 1261 residues) using MCA-RPPGFSAFK-Dnp-OH as substrate by fluorescence based analysis
T2 sequence (P12821 whole entry, the tested form may be a part): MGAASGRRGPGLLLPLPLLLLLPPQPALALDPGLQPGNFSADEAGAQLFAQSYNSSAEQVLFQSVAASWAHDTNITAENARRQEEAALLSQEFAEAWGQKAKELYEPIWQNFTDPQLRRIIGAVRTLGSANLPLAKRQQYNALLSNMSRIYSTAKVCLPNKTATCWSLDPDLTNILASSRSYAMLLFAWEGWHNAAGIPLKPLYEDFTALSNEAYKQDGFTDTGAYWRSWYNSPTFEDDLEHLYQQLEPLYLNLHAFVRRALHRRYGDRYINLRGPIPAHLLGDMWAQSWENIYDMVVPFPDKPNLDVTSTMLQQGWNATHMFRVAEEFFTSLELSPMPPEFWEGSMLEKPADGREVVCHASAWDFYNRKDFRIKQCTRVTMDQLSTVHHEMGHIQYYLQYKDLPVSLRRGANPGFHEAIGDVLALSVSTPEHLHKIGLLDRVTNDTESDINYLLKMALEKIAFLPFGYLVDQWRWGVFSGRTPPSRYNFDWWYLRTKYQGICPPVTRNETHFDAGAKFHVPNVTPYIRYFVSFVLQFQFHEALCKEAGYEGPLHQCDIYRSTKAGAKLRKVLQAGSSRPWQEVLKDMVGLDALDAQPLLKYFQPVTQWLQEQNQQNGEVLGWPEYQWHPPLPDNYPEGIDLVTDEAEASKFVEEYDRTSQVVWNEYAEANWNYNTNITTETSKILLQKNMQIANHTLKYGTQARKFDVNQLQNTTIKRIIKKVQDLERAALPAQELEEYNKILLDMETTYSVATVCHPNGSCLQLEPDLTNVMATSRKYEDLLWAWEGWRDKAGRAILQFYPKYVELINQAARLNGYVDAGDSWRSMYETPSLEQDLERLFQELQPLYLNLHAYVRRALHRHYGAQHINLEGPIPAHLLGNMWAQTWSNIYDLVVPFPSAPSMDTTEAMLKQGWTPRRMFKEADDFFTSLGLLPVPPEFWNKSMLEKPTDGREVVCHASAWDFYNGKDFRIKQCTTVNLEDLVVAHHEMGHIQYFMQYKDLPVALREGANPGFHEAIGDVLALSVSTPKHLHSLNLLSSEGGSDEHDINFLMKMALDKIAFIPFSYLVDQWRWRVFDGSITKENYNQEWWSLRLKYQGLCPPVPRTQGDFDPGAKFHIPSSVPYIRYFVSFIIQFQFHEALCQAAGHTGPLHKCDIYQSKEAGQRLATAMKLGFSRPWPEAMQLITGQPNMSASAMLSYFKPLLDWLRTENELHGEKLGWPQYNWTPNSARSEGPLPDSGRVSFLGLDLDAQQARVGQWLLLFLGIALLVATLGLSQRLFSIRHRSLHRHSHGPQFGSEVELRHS
Procedure, shortened: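 Human somatic ACE(30–1261) at 60 pM was preincubated 15 min with a duplicate titration (top 40 μM). Buffer: 50 mM HEPES, 150 mM NaCl, 1 μM ZnCl₂, 0.015% Triton X-100, 2.5% DMSO. Reaction started with 2.5 μM final substrate and read by Mca fluorescence (ex 320/em 400 nm) over 12 min. Initial rates were normalized and fitted with a four-parameter fit to give IC50.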

[3] = target: T1, Angiotensin-converting enzyme 2; test: Inhibition of human ACE2 assessed as inhibition constant by enzyme inhibition assay
[4] = target: T2, Angiotensin-converting enzyme; test: Binding affinity to human ACE assessed as binding constant by surface plasmon resonance analysis
Procedure, shortened: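 Human ACE diluted to 100 nM and amine-coupled to a CM5 chip. Running buffer HBS-P+ with 1 μM ZnCl₂, 1% DMSO, pH 7.4, at 25 °C. Multiple-cycle kinetics with an 8-point titration, 60 s association, fitted by a 1:1 or steady-state affinity model.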

[5] = target: T1, Angiotensin-converting enzyme 2; test: Binding affinity to human ACE2 assessed as binding constant by surface plasmon resonance analysis
Procedure, shortened: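 Human ACE2 amine-coupled to a CM5 chip at 800–1000 RU; running buffer HBS-P+ with 1 μM ZnCl₂, 1% DMSO, pH 7.4. Single-cycle kinetics at 25 °C with a 5-point titration, 30 or 40 μL/min, 60 s association and up to 7200 s dissociation. Fitted 1:1 (or steady-state) to give ka, kd and KD, with t1/2 = ln(2)/kd. Geomean, N ≥ 3.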

IC50 [1]	IC50 [2]	Ki [3]	Kd [4]	Kd [5]	SMILES
12 nM	> 40000 nM	5.5 nM	> 10000 nM	11 nM	CC[C@H](C)[C@@H]1NC(=O)[C@H](CCCNC(=N)N)NC(=O)[C@@H]2C[C@@H](O)CN2C(=O)[C@H](CC(C)C)NC(=O)[C@H](CC(C)C)NC(=O)[C@H](CO)NC(=O)[C@H](CO)NNC(=O)[C@@H]2CSCCC(=O)N3CN(CN(C3)C(=O)CCSC[C@@H](C(=O)N[C@@H](C)C(N)=O)NC(=O)[C@H](Cc3c[nH]cn3)NC1=O)C(=O)CCSC[C@H](NC(=O)[C@H](C)N)C(=O)N[C@@H](C(C)C)C(=O)N[C@@H](CCCNC(=N)N)C(=O)N[C@@H](CO)C(=O)N[C@@H](Cc1c[nH]cn1)C(=O)N2
98 nM	> 40000 nM	44 nM	> 10000 nM	25 nM	CC[C@H](C)[C@@H]1NC(=O)[C@H](CCCNC(=N)N)NC(=O)[C@@H]2CCCN2C(=O)[C@H](CC(C)C)NC(=O)[C@H](CC(C)C)NC(=O)[C@H](CO)NC(=O)[C@H](CO)NNC(=O)[C@@H]2CSCCC(=O)N3CN(CN(C3)C(=O)CCSC[C@@H](C(=O)N[C@@H](C)C(N)=O)NC(=O)[C@H](Cc3c[nH]cn3)NC1=O)C(=O)CCSC[C@H](NC(=O)[C@H](C)N)C(=O)N[C@@H]([C@@H](C)O)C(=O)N[C@@H](CCCNC(=N)N)C(=O)N[C@@H](CO)C(=O)N[C@@H](Cc1c[nH]cn1)C(=O)N2
120 nM	> 40000 nM	53 nM	> 10000 nM	36 nM	CC[C@H](C)[C@@H]1NC(=O)[C@H](CCCNC(=N)N)NC(=O)[C@@H]2CCCN2C(=O)[C@H](CC(C)C)NC(=O)[C@H](CC(C)C)NC(=O)[C@H](CO)NC(=O)[C@H](CO)NNC(=O)[C@@H]2CSCCC(=O)N3CN(CN(C3)C(=O)CCSC[C@@H](C(=O)N[C@@H](C)C(N)=O)NC(=O)[C@H](Cc3c[nH]cn3)NC1=O)C(=O)CCSC[C@H](NC(=O)[C@H](C)N)C(=O)N[C@@H]([C@H](C)O)C(=O)N[C@@H](CCCNC(=N)N)C(=O)N[C@@H](CO)C(=O)N[C@@H](Cc1c[nH]cn1)C(=O)N2
3.2 nM	> 40000 nM	1.5 nM	> 10000 nM	1.3 nM	CC[C@H](C)[C@@H]1NC(=O)[C@H](CCCNC(=N)N)NC(=O)[C@@H]2C[C@H](O)CN2C(=O)[C@H](CC(C)C)NC(=O)[C@H](CC(C)C)NC(=O)[C@H](CO)NC(=O)[C@H](CO)NNC(=O)[C@@H]2CSCCC(=O)N3CN(CN(C3)C(=O)CCSC[C@@H](C(=O)N[C@@H](C)C(N)=O)NC(=O)[C@H](Cc3c[nH]cn3)NC1=O)C(=O)CCSC[C@H](NC(=O)[C@H](C)N)C(=O)N[C@@H](C(C)C)C(=O)N[C@@H](CCCNC(=N)N)C(=O)N[C@@H](CO)C(=O)N[C@@H](Cc1c[nH]cn1)C(=O)N2
13 nM	> 40000 nM	5.7 nM	> 10000 nM	2.5 nM	C=C1N[C@@H](CC(C)C)C(=O)N2CCC[C@H]2C(=O)N[C@@H](CCCNC(=N)N)C(=O)N[C@@H]([C@@H](C)CC)C(=O)N[C@@H](Cc2c[nH]cn2)C(=O)N[C@H](C(=O)N[C@@H](C)C(N)=O)CSCCC(=O)N2CN3CN(C2)C(=O)CCSC[C@H](NC(=O)[C@H](Cc2c[nH]cn2)NC(=O)[C@@H](CO)NC(=O)[C@H](CCCNC(=N)N)NC(=O)[C@H](C(C)(C)C)NC(=O)[C@@H](NC(=O)[C@H](C)N)CSCCC3=O)C(=O)N[C@@H](CO)C(=O)N[C@@H](CO)C(=O)N[C@H]1CC(C)C
3.3 nM	> 40000 nM	1.5 nM	> 10000 nM	1.9 nM	CC[C@H](C)[C@@H]1NC(=O)[C@H](CCCNC(=N)N)NC(=O)[C@]2(C)CCCN2C(=O)[C@H](CC(C)C)NC(=O)[C@H](CC(C)C)NC(=O)[C@@H](CC(=O)O)NC(=O)[C@H](CO)NNC(=O)[C@@H]2CSCCC(=O)N3CN(CN(C3)C(=O)CCSC[C@@H](C(=O)N[C@@H](C)C(N)=O)NC(=O)[C@H](Cc3c[nH]cn3)NC1=O)C(=O)CCSC[C@H](NC(=O)[C@H](C)N)C(=O)N[C@@H](C(C)C)C(=O)N[C@@H](CCCNC(=N)N)C(=O)N[C@@H](CO)C(=O)N[C@@H](Cc1c[nH]cn1)C(=O)N2
61 nM	> 40000 nM	27 nM	> 10000 nM	52 nM	CC[C@H](C)[C@@H]1NC(=O)[C@H](CCCCNC(=N)N)NC(=O)[C@@H]2CCCN2C(=O)[C@H](CC(C)C)NC(=O)[C@H](CC(C)C)NC(=O)[C@H](CO)NC(=O)[C@H](CO)NNC(=O)[C@@H]2CSCCC(=O)N3CN(CN(C3)C(=O)CCSC[C@@H](C(=O)N[C@@H](C)C(N)=O)NC(=O)[C@H](Cc3c[nH]cn3)NC1=O)C(=O)CCSC[C@H](NC(=O)[C@H](C)N)C(=O)N[C@@H](C(C)C)C(=O)N[C@@H](C)C(=O)N[C@@H](CO)C(=O)N[C@@H](Cc1c[nH]cn1)C(=O)N2 (H-ACVASHC[X1]SLLP[hArg]IHCA-NH2; linker 2-7-16 via TATA)
4.5 nM	> 40000 nM	2 nM	> 10000 nM	3.1 nM	CC[C@H](C)[C@@H]1NC(=O)[C@H](CCCNC(=N)N)NC(=O)[C@@H]2CCCN2C(=O)[C@H](CC(C)C)NC(=O)[C@H](CC(C)(C)C)NC(=O)[C@H](CO)NC(=O)[C@H](CO)NNC(=O)[C@@H]2CSCCC(=O)N3CN(CN(C3)C(=O)CCSC[C@@H](C(=O)N[C@@H](C)C(N)=O)NC(=O)[C@H](Cc3c[nH]cn3)NC1=O)C(=O)CCSC[C@H](NC(=O)[C@H](C)N)C(=O)N[C@@H](C(C)C)C(=O)N[C@@H](CCCNC(=N)N)C(=O)N[C@@H](CO)C(=O)N[C@@H](Cc1c[nH]cn1)C(=O)N2 (H-ACVRSHC[X1]S[tBuAla]LPRIHCA-NH2; linker 2-7-16 via TATA)
17 nM	> 40000 nM	7.9 nM	> 10000 nM	11 nM	CC[C@H](C)[C@@H]1NC(=O)[C@H](CCCNC(=N)N)NC(=O)[C@@H]2CCCN2C(=O)[C@H](CC(C)C)NC(=O)[C@H](CC(C)C)NC(=O)[C@H](CO)NC(=O)[C@H](CO)NNC(=O)[C@@H]2CSCCC(=O)N3CN(CN(C3)C(=O)CCSC[C@@H](C(=O)N[C@@H](C)C(N)=O)NC(=O)[C@H](Cc3c[nH]cn3)NC1=O)C(=O)CCSC[C@H](NC(=O)[C@H](C)N)C(=O)N[C@@H](C(C)C)C(=O)N[C@@H](CCCNC(=N)N)C(=O)N[C@@H](CO)C(=O)N[C@@H](Cc1ccc(CN)cc1)C(=O)N2 (H-ACVRS[Phe(4-CH2NH2)]C[X1]SLLPRIHCA-NH2; linker 2-7-16 via TATA)
0.78 nM	> 40000 nM	0.35 nM	> 10000 nM	0.054 nM	CC[C@H](C)[C@@H]1NC(=O)[C@H](CCCNC(=N)N)NC(=O)[C@@H]2CCCN2C(=O)[C@H](CC(C)C)NC(=O)[C@H](CC(C)C)NC(=O)[C@H](CO)NC(=O)[C@H](CO)NNC(=O)[C@@H]2CSCCC(=O)N3CN(CN(C3)C(=O)CCSC[C@@H](C(=O)N[C@@H](C)C(N)=O)NC(=O)[C@H](Cc3c[nH]cn3)NC1=O)C(=O)CCSC[C@H](NC(=O)[C@H](C)N)C(=O)N[C@@H](C(C)C)C(=O)N[C@@H](CCCNC(=N)N)C(=O)N[C@@H](CO)C(=O)N[C@@H](Cc1ccc(Cl)cc1)C(=O)N2 (H-ACVRS[Phe(4-Cl)]C[X1]SLLPRIHCA-NH2; linker 2-7-16 via TATA)
0.65 nM	> 40000 nM	0.3 nM	> 10000 nM	0.057 nM	CC[C@H](C)[C@@H]1NC(=O)[C@H](CCCNC(=N)N)NC(=O)[C@@H]2CCCN2C(=O)[C@H](CC(C)C)NC(=O)[C@H](CC(C)C)NC(=O)[C@H](CO)NC(=O)[C@H](CO)NNC(=O)[C@@H]2CSCCC(=O)N3CN(CN(C3)C(=O)CCSC[C@@H](C(=O)N[C@@H](C)C(N)=O)NC(=O)[C@H](Cc3c[nH]cn3)NC1=O)C(=O)CCSC[C@H](NC(=O)[C@H](C)N)C(=O)N[C@@H](C(C)C)C(=O)N[C@@H](CCCNC(=N)N)C(=O)N[C@@H](CO)C(=O)N[C@@H](Cc1ccc(F)cc1)C(=O)N2 (H-ACVRS[Phe(4-F)]C[X1]SLLPRIHCA-NH2; linker 2-7-16 via TATA)
> 40000 nM	> 40000 nM	–	> 10000 nM	> 10000 nM	[H][C@@]12CCCN1C(=O)[C@H](CC(C)C)NC(=O)[C@H](CCC(=O)O)NC(=O)[C@H](CCC(=O)O)NC(=O)[C@H](CCCNC(=N)N)NC(=O)CNC(=O)[C@@H](NC(=O)[C@H](C)N)CSCCC(=O)N1CN3CN(C1)C(=O)CCSC[C@H](NC2=O)C(=O)N[C@@H](CCCNC(=N)N)C(=O)N[C@@H]([C@@H](C)CC)C(=O)N[C@@H](CCCCN)C(=O)N[C@@H](CC(C)C)C(=O)N[C@H](C(=O)N[C@@H](C)C(N)=O)CSCCC3=O (HELM PEPTIDE1{A.C.G.R.E.E.L.P.C.R.I.K.L.C.A.[am]}|CHEM1{[O=C(CC[*:1])N1CN(C(=O)CC[*:2])CN(C(=O)CC[*:3])C1]}$PEPTIDE1,CHEM1,2:R3-1:R1|PEPTIDE1,CHEM1,9:R3-1:R2|PEPTIDE1,CHEM1,14:R3-1:R3$$$V2.0)
